# Reference: ChEMBL document CHEMBL4024789, “Neutral Porphyrin Derivative Exerts Anticancer Activity by Targeting Cellular Topoisomerase I (Top1) and Promotes Apoptotic Cell Death without Stabilizing Top1-DNA Cleavage Complexes” (J Med Chem, 2018)
# The source made the active and inactive calls. The rule behind the calls is not given here.
# Legend:
# DNA topoisomerase 1 [1] = target: T1, DNA topoisomerase 1 (Homo sapiens, UniProt P11387); test: Inhibition of recombinant human topoisomerase-1 expressed in baculovirus infected sf9 cells using supercoiled pBS SK(+) DNA as substrate after 15 mins by ethidium bromide staining based agarose gel electrophoresis method
# T1 sequence (P11387 whole entry): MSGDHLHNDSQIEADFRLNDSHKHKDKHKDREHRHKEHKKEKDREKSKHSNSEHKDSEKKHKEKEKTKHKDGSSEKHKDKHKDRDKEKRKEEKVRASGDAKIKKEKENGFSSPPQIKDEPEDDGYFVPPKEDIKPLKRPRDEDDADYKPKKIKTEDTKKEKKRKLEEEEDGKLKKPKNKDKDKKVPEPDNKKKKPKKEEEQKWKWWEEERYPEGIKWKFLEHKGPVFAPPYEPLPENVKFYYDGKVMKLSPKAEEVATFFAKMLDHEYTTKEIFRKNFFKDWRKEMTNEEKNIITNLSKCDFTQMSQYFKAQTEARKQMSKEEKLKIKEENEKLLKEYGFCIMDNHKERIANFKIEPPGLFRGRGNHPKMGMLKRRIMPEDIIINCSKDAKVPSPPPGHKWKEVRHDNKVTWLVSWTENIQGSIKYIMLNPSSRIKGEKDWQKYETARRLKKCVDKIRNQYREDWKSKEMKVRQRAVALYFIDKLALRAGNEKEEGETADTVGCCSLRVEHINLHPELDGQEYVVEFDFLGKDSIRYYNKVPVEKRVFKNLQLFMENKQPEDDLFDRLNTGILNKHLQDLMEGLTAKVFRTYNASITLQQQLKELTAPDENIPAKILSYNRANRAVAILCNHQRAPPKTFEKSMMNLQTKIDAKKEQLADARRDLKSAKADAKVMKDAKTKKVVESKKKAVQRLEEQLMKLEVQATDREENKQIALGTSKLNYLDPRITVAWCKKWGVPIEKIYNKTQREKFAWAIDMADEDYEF
# How it was run: (§1)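 Relaxation assay: 90 fmol supercoiled pBS (SK+) DNA with 30 fmol recombinant Top1 (Sf-9/baculovirus). Compound either preincubated with Top1 for 5 min before DNA addition, or added simultaneously with DNA; then 37 °C for 15 min. Vehicle 2% DMSO. Read on 1% agarose gel. EC50 from mean ± SD of three experiments.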
# DNA topoisomerase 1 [2] = target: T1, DNA topoisomerase 1; test: Inhibition of recombinant human topoisomerase-1 expressed in baculovirus infected sf9 cells using supercoiled pBS SK(+) DNA as substrate preincubated for 5 mins followed by substrate addition measured after 15 mins by ethidium bromide staining based agarose gel electrophoresis method; how it was run: as §1
# Bacteria [3] = test: Induction of relaxed pBluescript SK(+) DNA intercalation (unknown origin) assessed as negative supercoiling at 300 uM after 15 mins by agarose gel electrophoresis method
# How it was run: (§2)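 Top1 unwinding assay: excess Top1 first relaxes 50 fmol supercoiled pBS (SK+) DNA, then the relaxed DNA is incubated with compound at 50, 100 or 300 μM (m-AMSA and etoposide as references). Negative supercoiling read on agarose gel.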
# Bacteria [4] = test: Induction of relaxed pBluescript SK(+) DNA intercalation (unknown origin) assessed as negative supercoiling at 50 uM after 15 mins by agarose gel electrophoresis method; how it was run: as §2
Compound,EC50 (DNA topoisomerase 1 [1]) [µM],EC50 (DNA topoisomerase 1 [2]) [µM],Activity (Bacteria [3]),Activity (Bacteria [4])
C1=Cc2nc1c(-c1ccncc1)c1ccc([nH]1)c(-c1ccncc1)c1nc(c(-c3ccncc3)c3ccc([nH]3)c2-c2ccncc2)C=C1,> 50,> 50,–,–
C1=Cc2nc1c(-c1ccccc1)c1ccc([nH]1)c(-c1ccccc1)c1nc(c(-c3ccccc3)c3ccc([nH]3)c2-c2ccccc2)C=C1,> 50,> 50,–,–
Nc1ccc(-c2ccc(-c3c4nc(c(-c5ccc(-c6ccc(N)cc6)cc5)c5ccc([nH]5)c(-c5ccncc5)c5nc(c(-c6ccncc6)c6ccc3[nH]6)C=C5)C=C4)cc2)cc1,82.8,63.4,–,–
Brc1ccc(-c2c3nc(c(-c4ccc(-c5ccncc5)cc4)c4ccc([nH]4)c(-c4ccc(Br)cc4)c4nc(c(-c5ccc(-c6ccncc6)cc5)c5ccc2[nH]5)C=C4)C=C3)cc1,> 50,> 50,–,–
Brc1ccc(-c2c3nc(c(-c4ccncc4)c4ccc([nH]4)c(-c4ccncc4)c4nc(c(-c5ccncc5)c5ccc2[nH]5)C=C4)C=C3)cc1,> 50,> 50,–,–
O=C(O)c1ccc(-c2c3nc(c(-c4ccc(C(=O)O)cc4)c4ccc([nH]4)c(-c4ccc(C(=O)O)cc4)c4nc(c(-c5ccc(C(=O)O)cc5)c5ccc2[nH]5)C=C4)C=C3)cc1,2.02,0.563,–,–
Brc1ccc(-c2c3nc(c(-c4ccc(Br)cc4)c4ccc([nH]4)c(-c4ccncc4)c4nc(c(-c5ccncc5)c5ccc2[nH]5)C=C4)C=C3)cc1,> 50,> 50,–,–
COc1cc([C@@H]2c3cc4c(cc3[C@@H](O[C@@H]3O[C@@H]5CO[C@@H](C)O[C@H]5[C@H](O)[C@H]3O)[C@H]3COC(=O)[C@H]23)OCO4)cc(OC)c1O,–,–,inactive,–
COc1cc(NS(C)(=O)=O)ccc1Nc1c2ccccc2nc2ccccc12,–,–,–,Active
Brc1ccc(-c2c3nc(c(-c4ccncc4)c4ccc([nH]4)c(-c4ccc(Br)cc4)c4nc(c(-c5ccncc5)c5ccc2[nH]5)C=C4)C=C3)cc1,> 50,> 50,–,–
CN(C)c1ccc(-c2c3nc(c(-c4ccc(N(C)C)cc4)c4ccc([nH]4)c(-c4ccc(N(C)C)cc4)c4nc(c(-c5ccc(C(=O)O)cc5)c5ccc2[nH]5)C=C4)C=C3)cc1,1.97,1.23,–,–
